Compound activity as filed in PubChem BioAssay.
The list is not random: actives were taken first. Their share in the collection is about 3.3%.
ROMK primary – ROMK potassium channel modulators, primary screen, cell-based, thallium flux, MLSMR library; ATP-sensitive inward rectifier potassium channel 1 (Homo sapiens), P48048; Tet-inducible ROMK, thallium flux fluorescence; actives lie on both sides; B-score at 10 µM; 130,000 tested, 2% active;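 active means signal ratio slope over the read window, or its plate-corrected B-score, at least 3 SD from the plate mean, either direction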;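 further: B-score of the F/F0 ratio slope over 7 to 12 s after thallium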
PMI act hi M6P – human PMI activators, high substrate, primary screen, biochemical, fluorescence intensity, near-saturating mannose 6-phosphate; coupled PMI enzyme assay, resazurin fluorescence, 20 min; active compounds read high; 1 = untreated enzyme, 0 = substrate-free blank; activation factor at 20 µM; 190,000 tested, 0.34% active; Mannose-6-phosphate isomerase (Homo sapiens), P34949;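 active means activation factor of 2 or more at 20 µM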
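Test system: human PMI in coupled enzyme assay; Input: PMI at 15 ng/mL final; Medium: HEPES buffer, pH 7.4; Schedule: 20 min incubation at room temperature; Technique: resorufin fluorescence at Ex 544/Em 590 nm; Compound: 20 µM single dose; Probe or stimulus: Near-saturating mannose-6-phosphate, 1.0 mM.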
ABCB1 block – ABCB1 efflux pump inhibitors, primary screen, cell-based, multiplex, flow cytometry, ABCG2 counter-screen. ATP-dependent translocase ABCB1 (Homo sapiens), P08183. CCRF-Adr cells, JC-1 efflux. inhibition, % at 6.6 µM. 190,000 tested, 0.067% active. AID 1326, 2008; in the data active means inhibition above about 40%;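 further: 0% = vehicle and 100% = reference inhibitor; higher value means more JC-1 retained so stronger ABCB1 efflux block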
ABCG2 block – ABCG2 efflux pump inhibitors, primary screen, multiplex with ABCB1, IgMXP3 cells, flow cytometry | 190,000 tested, 0.1% active | inhibition, % at 6.6 µM | Broad substrate specificity ATP-binding cassette transporter ABCG2 (Homo sapiens), Q9UNQ0 | JC-1 efflux;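 active means inhibition above 80%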;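 further: 0% = DMSO and 100% = nicardipine control wells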
Target sequence (Q9UNQ0 whole entry, looked up): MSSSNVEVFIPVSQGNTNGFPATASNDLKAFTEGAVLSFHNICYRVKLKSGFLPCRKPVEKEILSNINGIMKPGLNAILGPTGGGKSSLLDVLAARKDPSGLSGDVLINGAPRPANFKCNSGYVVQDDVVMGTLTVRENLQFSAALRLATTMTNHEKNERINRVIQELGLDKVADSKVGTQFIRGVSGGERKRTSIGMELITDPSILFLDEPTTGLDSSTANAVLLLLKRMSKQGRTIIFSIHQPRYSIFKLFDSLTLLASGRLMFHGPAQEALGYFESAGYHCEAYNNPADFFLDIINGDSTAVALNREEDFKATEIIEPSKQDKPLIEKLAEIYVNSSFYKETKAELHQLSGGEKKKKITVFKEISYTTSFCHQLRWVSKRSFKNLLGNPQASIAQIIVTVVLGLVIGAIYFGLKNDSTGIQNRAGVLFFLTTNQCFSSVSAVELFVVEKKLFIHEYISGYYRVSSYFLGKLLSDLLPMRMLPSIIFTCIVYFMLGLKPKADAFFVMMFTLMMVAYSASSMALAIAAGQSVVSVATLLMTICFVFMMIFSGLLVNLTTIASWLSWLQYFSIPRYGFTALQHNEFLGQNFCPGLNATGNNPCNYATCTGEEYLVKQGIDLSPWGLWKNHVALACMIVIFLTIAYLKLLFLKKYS
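Read-out basis: Efflux inhibition in percent versus controls | Test system: ABCG2 IgMXP3 and barcoded ABCB1 CCRF-Adr cell mix | Quantity: 3 million cells/mL in well | Schedule: 10 min at 25 °C | Control set: Nicardipine as high control, DMSO as low control | Reagent: JC-1 as fluorescent efflux pump substrate | Signal: Flow cytometry of retained JC-1 fluorescence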
PMI activator – activators of human PMI, primary screen, biochemical, fluorescence intensity, near-Km mannose 6-phosphate; Mannose-6-phosphate isomerase (Homo sapiens), P34949; purified human PMI, coupled resazurin fluorescence, 20 min; active compounds read high; 1 = vehicle control, 0 substrate-free wells; activation factor at 20 µM; 190,000 tested, 0.005% active; AID 1214, 2008;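 active means activation factor of 2 or more at 20 µM, relative to plate controls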
Cl transport mod – KCC2 cotransporter modulators, thallium flux, primary screen, cell-based, HEK293 KCC2, FluoZin-2 fluorescence, MLSMR; B-score of Tl+ flux slope (higher = more flux/activation; lower = inhibition) at 10 µM; 190,000 tested, 2.2% active; Solute carrier family 12 member 5 (Homo sapiens), Q9H2X9; KCC2 cells, thallium flux FluoZin-2 fluorescence; AID 1456, 2008;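 active means thallium flux slope and its plate-corrected score both differing from the plate sample mean at a set confidence after two filtering rounds, in either direction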;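 further: slope of fluorescence scaled to starting intensity during 10 to 20 s after thallium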
KCC2 sec1 – KCC2 modulators in sodium-free buffer, confirmation, cell-based, HEK293 KCC2, thallium flux, secondary assay | normalised thallium flux (F/F0 slope) at 10 µM | FluoZin2 fluorescence; active compounds read high | 3,700 tested, 15% active | shares compounds with Cl transport mod | AID 1713, 2009;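 active means thallium flux slope above the same plate's solvent-only control mean plus 3 SD; inconclusive means the two replicate wells disagree; inactive means no significant difference from solvent-only control wells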
KCC2 bumet counter – thallium flux persisting under bumetanide in KCC2 cells, confirmation, counter-screen for KCC2 modulator project, cell-based, HEK293 KCC2, FluoZin2, secondary assay 3; shares compounds with Cl transport mod; HEK293-KCC2 + bumetanide/ouabain; active compounds read high; 3,700 tested, 49% active; normalized thallium flux at 10 µM; AID 1714, 2009;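 active means thallium entry rate above the same plate's blocked-transporter control wells by more than 3 SD; inconclusive means the two repeat wells disagree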;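 further: raw slope of fluorescence over initial fluorescence between 10 and 20 s after thallium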
KCC2 secondary2 – KCC2 modulators without ouabain present, confirmation, cell-based, HEK293 KCC2, thallium flux, FluoZin2, secondary assay 2 | shares compounds with Cl transport mod | thallium flux FluoZin2 fluorescence; actives lie on both sides; F/F0 rise rate, 10–20 s post-thallium | normalized thallium flux at 10 µM | 3,700 tested, 23% active | AID 1715, 2009;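 active means thallium flux slope more than 3 SD above or below the plate's solvent-only control mean, mostly below; inconclusive means the two repeat wells disagreed; inactive means no significant shift from solvent-only controls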;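 further: raw slope with 0.1% DMSO as baseline and bumetanide as block control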
HEK293 Tl flux – thallium flux modulation in parental HEK cells, confirmation, counter-screen for KCC2 modulator project, cell-based, counterscreen 1. shares compounds with Cl transport mod. HEK293 parental cells, thallium flux FluoZin2, ouabain; baseline-ratio fluorescence slope, 10–20 s after thallium. thallium flux rate (normalised fluorescence) at 10 µM. 3,700 tested, 46% active. AID 1716, 2009;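 active means thallium flux rate significantly above the same plate's solvent-only control wells, beyond their mean plus 3 SD; inconclusive means the two replicate wells gave conflicting results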
KCC2 retest ouab – KCC2 inhibitors and activators, ouabain retest, confirmation, HEK-KCC2 cells. shares compounds with Cl transport mod. HEK293-KCC2, thallium flux FluoZin2 fluorescence; bidirectional: low = inhibitor, high = activator. raw Tl+ flux slope (below DMSO = inhibition, above = activation) at 10 µM. 3,700 tested, 48% active;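 active means thallium flux slope beyond 3 SD from same-plate DMSO control mean in most replicates, usually higher, sometimes lower; inconclusive means repeat tests gave conflicting results; inactive means no significant difference from controls in most replicates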;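 further: slope of initial-normalized fluorescence between seconds 10 and 20 after thallium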
HEK counter2 – native HEK Tl+ uptake effects, second counter-screen – HEK cells, counterscreen 2, counter-screen for KCC2 modulator project, confirmation | shares compounds with Cl transport mod | HEK293 parental, thallium flux FluoZin-2 fluorescence slope | thallium flux slope at 10 µM | 3,700 tested, 33% active | AID 1718, 2009;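 active means thallium flux slope above the same plate's solvent-control mean plus 3 SD in both duplicate wells; inconclusive means duplicate wells that disagreed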;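 further: run without ouabain in cells lacking the KCC2 cotransporter; slope of fluorescence scaled to its starting value between 10 and 20 s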
Numbers without * were called inactive; ? = inconclusive; nt = no result shown.

SMILES	ROMK primary	PMI act hi M6P	ABCB1 block	ABCG2 block	PMI activator	Cl transport mod	KCC2 sec1	KCC2 bumet counter	KCC2 secondary2	HEK293 Tl flux	KCC2 retest ouab	HEK counter2
CCOc1ccc(NC(=O)CN2CC(c3ccccc3)CC2=O)cc1 (centres undefined)	nt	0.9	1	8	0.9	-2.8*	0.01	0.0067	0.031	0.0077	0.074	0.011
CC(NC(=O)c1ccnc(C(C)(C)C)c1)c1ccccc1 (centres undefined)	-0.073	1	0	1	1	0.55	0.019	?	?	0.0071	0.015	0.0094
CCC(C)(C)C1CCC2(CC1)NC(=O)N(CC(=O)Nc1nc(-c3ccc(C)cc3)cs1)C2=O (centres undefined)	-0.65	0.9	0	-1	0.9	-0.89	nt	nt	nt	nt	nt	nt
O=C(Nc1ccc(S(=O)(=O)Nc2ccccc2)cc1)c1ccc(CN2CCOCC2)cc1	-2.8	1	0	3	0.9	-0.22	nt	nt	nt	nt	nt	nt
O=c1nc2n(c3ncccc13)CCCCC2	1.8	1.1	0	0	1.2	nt	nt	nt	nt	nt	nt	nt
CCn1c(O)c(N=NC(=O)c2cccs2)c2ccccc21	-0.4	1	1	6	1.1	8.8*	?	0.029*	0.032	0.013*	0.027*	0.011*
CCN(CC)S(=O)(=O)c1ccc(N(C)Cc2cccnc2)nc1	0.19	0.9	1	6	0.9	0.5	nt	nt	nt	nt	nt	nt
CCc1ccc(OCc2n[nH]c(=S)n2Cc2ccccc2)cc1	0.69	nt	-1	-2	nt	15*	0.0095	0.036*	0.03	0.015*	?	0.011*
CCCc1cc(-c2n[nH]c(=S)n2-c2cccc(C)c2)cs1	1.2	0.9	-1	-3	0.9	106*	0.022*	0.2*	0.04	0.058*	0.062*	0.017*
CCOc1ccc2nc(NC(=O)CSc3nc(-c4ccccc4)c(C#N)c(=O)[nH]3)sc2c1	-0.29	1.1	-2	-4	1.6	-3.2*	0.0092	?	0.035	0.0053*	0.021	0.0092
CCCc1ccc(Oc2c(-c3ccc(O)c(C)c3O)n[nH]c2C)cc1	nt	1	0	1	1.1	0.00072	nt	nt	nt	nt	nt	nt
